Measurements from different studies.
Protocols differ between the studies behind these lines.
Target: Prostaglandin G/H synthase 1 (PTGS1, Ovis aries, UniProt P05979)
Effect on: enzyme activity
Mode: inhibitor
One construct used (P05979 25-600): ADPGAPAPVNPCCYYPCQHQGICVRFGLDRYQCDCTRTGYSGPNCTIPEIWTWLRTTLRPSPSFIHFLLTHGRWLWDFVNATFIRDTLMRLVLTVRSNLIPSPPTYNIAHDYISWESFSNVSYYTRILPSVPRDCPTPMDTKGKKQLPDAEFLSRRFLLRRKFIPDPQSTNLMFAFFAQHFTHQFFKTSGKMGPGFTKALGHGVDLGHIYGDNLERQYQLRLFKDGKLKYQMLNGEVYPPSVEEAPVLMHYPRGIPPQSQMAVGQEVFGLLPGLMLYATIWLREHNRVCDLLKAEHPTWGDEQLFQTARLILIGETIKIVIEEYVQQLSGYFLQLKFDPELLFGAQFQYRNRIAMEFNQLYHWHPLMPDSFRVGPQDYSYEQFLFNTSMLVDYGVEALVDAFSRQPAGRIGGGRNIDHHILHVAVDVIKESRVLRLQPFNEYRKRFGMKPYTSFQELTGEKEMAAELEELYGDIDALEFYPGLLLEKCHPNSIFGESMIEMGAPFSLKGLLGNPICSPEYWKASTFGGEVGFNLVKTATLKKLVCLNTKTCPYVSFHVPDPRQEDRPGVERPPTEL

Structure (SMILES)	method	IC50 [µM]
Cc1ccn2c(Nc3ccc(F)cc3)c(-c3ccc(S(C)(=O)=O)cc3)nc2c1	fluorescence	33.6
CS(=O)(=O)c1ccc(-n2cc(/C=N/N=c3\[nH]c(-c4ccc([N+](=O)[O-])cc4)cs3)c(-c3ccc(Br)cc3)n2)cc1		24.5
COc1ccc(Nc2c(-c3ccc(S(C)(=O)=O)cc3)nc3cc(C)ccn23)cc1	fluorescence	29.7
Cc1ccc(/C=C2\C=C(CC(=O)O)c3cc(F)ccc32)cc1		3.2
CS(=O)(=O)c1ccc(-n2cc(/C=N/N=c3\[nH]c(-c4ccc([N+](=O)[O-])cc4)cs3)c(-c3ccc([N+](=O)[O-])cc3)n2)cc1		38.5
O=C(O)CC1=C/C(=C\c2cccc(-c3ccc(F)cc3)n2)c2ccc(F)cc21		9.3
CS(=O)(=O)c1ccc(-c2ncccc2-c2nc3ccccc3s2)cc1	absorbance	> 100
C[C@@H]1O[C@@H](OC[C@H]2O[C@@H](Oc3c(-c4ccc(O)cc4)oc4cc(O)cc(O)c4c3=O)[C@H](O[C@@H]3O[C@H](CO)[C@@H](O)[C@H](O)[C@H]3O)[C@@H](O)[C@@H]2O)[C@H](O)[C@H](O)[C@H]1O	absorbance	12.9
Cc1ccc(Nc2c(-c3ccc(S(C)(=O)=O)cc3)nc3cccc(C)n23)cc1	fluorescence	19.6
CSc1ccc(/C=C2\C=C(CC(=O)NS(=O)(=O)c3ccc(C(F)(F)F)cc3)c3cc(F)ccc32)cc1		3.9
CC(C(=O)O)c1cccc(C(=O)c2ccccc2)c1 (stereo not drawn)		0.05
CC(C)Cc1ccc(-c2nn(-c3ccc(S(C)(=O)=O)cc3)cc2/C=N/N=c2\[nH]c(-c3ccc([N+](=O)[O-])cc3)cs2)cc1		34.4
CS(=O)(=O)c1ccc(-c2nc3ccccn3c2Nc2ccc(Cl)cc2)cc1	fluorescence	34.3
CS(=O)(=O)c1ccc(-n2cc(/C=N/N=c3\[nH]c(-c4ccc(Br)cc4)cs3)c(-c3ccc(Br)cc3)n2)cc1		9.42
Cc1cccn2c(Nc3ccc(F)cc3)c(-c3ccc(S(C)(=O)=O)cc3)nc12	fluorescence	31.5
COc1ccccc1-c1ccc(F)c(C(F)(F)F)c1	absorbance	9.99
Cc1cccc2nc(-c3ccc(S(C)(=O)=O)cc3)c(Nc3ccc(Cl)cc3)n12	fluorescence	27.1
Cc1ccc(-c2nc3ccccc3s2)c(-c2ccc(S(C)(=O)=O)cc2)c1	absorbance	> 100
COc1ccccc1-c1cccc([N+](=O)[O-])c1F	absorbance	9.34
CS(=O)(=O)c1ccc(-c2ncc(Cl)cc2-c2nc3ccccc3s2)cc1	absorbance	> 100
COc1ccc(F)c(-c2ccccc2OC)c1	absorbance	8.23
CS(=O)(=O)c1ccc(-c2nc3ccccn3c2Nc2ccc(F)cc2)cc1	fluorescence	23.8
Cc1ccc(-c2nn(-c3ccc(S(C)(=O)=O)cc3)cc2/C=N\N=c2/[nH]c(-c3ccc([N+](=O)[O-])cc3)cs2)cc1		49.6
COc1ccccc1-c1ccc(F)c(OC(F)(F)F)c1	absorbance	10.8
